Assay [1] addresses T1, SNAP-mGluR3 (Rattus norvegicus, UniProt P31422). Kind of assay: GIRK current, whole-cell patch clamp. It is filed as cell-based. Conditions: GIRK1-F137S co-expressed. (In patch-clamp work, channel activity is measured electrically.)
Assay [2] addresses T1, SNAP-mGluR3. Kind of assay: GIRK current, whole-cell patch clamp. It is filed as cell-based. The essentials: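 Cells grown in DMEM with 10% FBS at 37 °C/5% CO2, seeded on poly-L-lysine-coated glass coverslips, and co-transfected (Lipofectamine 2000) with receptor, GIRK1-F137S homotetramer and tdTomato. Medium was switched at 6 h to 5 µM LY341495. Whole-cell voltage clamp at −60 mV 24–36 h post-transfection. Log EC50 of point mutants versus WT compared by extra sum-of-squares F-test.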

The values that follow come from PMC11294631 (Nature Communications, 2024).

What is called pEC50 is the EC50 on a negative log10 scale, so that one unit is a factor of ten. Read a low pEC50 as a large EC50.

pEC50: −log10 of the molar value. Like-named read-outs stand apart in the source and are kept apart here.

T1 sequence (P31422 23-879): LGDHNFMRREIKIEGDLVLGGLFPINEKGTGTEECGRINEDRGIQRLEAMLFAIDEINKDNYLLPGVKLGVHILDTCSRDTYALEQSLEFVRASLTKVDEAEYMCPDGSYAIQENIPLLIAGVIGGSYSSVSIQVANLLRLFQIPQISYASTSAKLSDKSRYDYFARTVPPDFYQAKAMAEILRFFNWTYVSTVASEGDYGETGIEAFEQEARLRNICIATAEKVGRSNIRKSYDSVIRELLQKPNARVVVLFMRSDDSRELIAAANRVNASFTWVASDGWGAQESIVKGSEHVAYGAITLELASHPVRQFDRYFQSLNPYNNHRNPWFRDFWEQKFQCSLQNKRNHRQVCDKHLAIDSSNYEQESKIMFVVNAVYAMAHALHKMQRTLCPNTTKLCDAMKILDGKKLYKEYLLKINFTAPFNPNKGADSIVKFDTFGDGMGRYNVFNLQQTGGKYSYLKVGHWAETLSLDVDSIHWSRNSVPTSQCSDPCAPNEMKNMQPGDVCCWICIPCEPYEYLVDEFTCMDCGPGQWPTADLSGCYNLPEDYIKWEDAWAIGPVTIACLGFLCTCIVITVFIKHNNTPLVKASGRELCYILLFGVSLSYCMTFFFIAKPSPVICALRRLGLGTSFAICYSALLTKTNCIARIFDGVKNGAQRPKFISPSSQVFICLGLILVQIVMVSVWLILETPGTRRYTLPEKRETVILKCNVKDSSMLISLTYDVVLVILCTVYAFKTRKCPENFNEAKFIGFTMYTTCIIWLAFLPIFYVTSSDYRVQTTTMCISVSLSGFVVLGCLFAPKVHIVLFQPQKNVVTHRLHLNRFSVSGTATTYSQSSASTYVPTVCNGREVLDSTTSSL

As to `N[C@H](C(=O)O)C1[C@@H](C(=O)O)[C@@H]1C(=O)O` (stereo partly shown) [DCG-IV], the EC50 result at SNAP-mGluR3 [1] (orthosteric partial agonist) is reported as “All three agonists produced dose-dependent, reversible GIRK currents”.

In the case of `N[C@@]1(C(=O)O)CO[C@H]2[C@H](C(=O)O)[C@H]21` [LY379268], the EC50 result on SNAP-mGluR3 [1] (orthosteric agonist) is “All three agonists produced dose-dependent, reversible GIRK currents”.

For `COc1ccc(C(=O)O)cc1OC[C@H](C)COc1ccc(C(=O)CC(C)(C)C)c(O)c1C` [VU6023326, (R)−3-(3-(4-(3,3-dimethylbutanoyl)−3-hydroxy-2-methylphenoxy)−2-methyl-propoxy)−4-methoxybenzoic acid], at SNAP-mGluR3 [2], the negative logarithm of the EC50 (pEC50) is 8.10.

As for `N[C@@H](CCC(=O)O)C(=O)O` [glutamate], the EC50 entry at SNAP-mGluR3 [1] (orthosteric agonist) is recorded as “All three agonists produced dose-dependent, reversible GIRK currents”.
